Assay outcomes from PubChem BioAssay.
Arrestin-AP2 inh = human beta-arrestin and AP2 interaction inhibition. FITC-arrestin peptide / GST-AP2 beads, flow cytometry; AP2 beta2 appendage carries R879A mutation. inhibition, % at 10 µM. actives 0.31% (n = 340,000). AID 504490;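 active means inhibition above a set limit, near 3 SD of compounds lacking own fluorescence, cut at about 54% in these data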;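 further: plate controls were DMSO wells for no effect and 5 µM unlabelled arrestin peptide for full effect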
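Assay system: GST-AP2 R879A bound to glutathione beads, E. coli-expressed; Medium: PBS with 0.05% Tween 20 and 0.1% BSA; Also added: fluorescein-tagged arrestin peptide at 50 nM final; Timing: 12 min plus 1 h, RT; Measured by: flow cytometry, FL1 (488/535 nm); Evaluation: percent drop in bead-associated FITC signal.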
CaV13 FRET inh = Disruptors of the CACNA1D IQ motif to Ca2+-dependent inactivation inhibitor domain association, primary screening, Förster resonance energy transfer in intact living …; inhibition, % at 12.3 µM; actives 0.098% (n = 340,000); HEK cells, CFP/YFP FRET ICDI-IQ, plate reader, 10 min; percent FRET-ratio fall versus neutral wells;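 active means mean replicate inhibition of at least 30% and at least 1% of replicates passing that level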;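 further: 0% = median of the neutral control wells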
ADAM17 inh = inhibitors of human ADAM17 | inhibition, % at 6.95 µM | recombinant ADAM17, EDANS/DABCYL FRET peptide cleavage | P78536 | actives 0.83% (n = 370,000) | AID 720648;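 active means inhibition above the mean of compounds lying between control limits plus 3 SD, set per campaign, cut at about 8.5% in these data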;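 further: 0% = DMSO-only wells as the low control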
Target sequence (P78536 215-824 limits assumed): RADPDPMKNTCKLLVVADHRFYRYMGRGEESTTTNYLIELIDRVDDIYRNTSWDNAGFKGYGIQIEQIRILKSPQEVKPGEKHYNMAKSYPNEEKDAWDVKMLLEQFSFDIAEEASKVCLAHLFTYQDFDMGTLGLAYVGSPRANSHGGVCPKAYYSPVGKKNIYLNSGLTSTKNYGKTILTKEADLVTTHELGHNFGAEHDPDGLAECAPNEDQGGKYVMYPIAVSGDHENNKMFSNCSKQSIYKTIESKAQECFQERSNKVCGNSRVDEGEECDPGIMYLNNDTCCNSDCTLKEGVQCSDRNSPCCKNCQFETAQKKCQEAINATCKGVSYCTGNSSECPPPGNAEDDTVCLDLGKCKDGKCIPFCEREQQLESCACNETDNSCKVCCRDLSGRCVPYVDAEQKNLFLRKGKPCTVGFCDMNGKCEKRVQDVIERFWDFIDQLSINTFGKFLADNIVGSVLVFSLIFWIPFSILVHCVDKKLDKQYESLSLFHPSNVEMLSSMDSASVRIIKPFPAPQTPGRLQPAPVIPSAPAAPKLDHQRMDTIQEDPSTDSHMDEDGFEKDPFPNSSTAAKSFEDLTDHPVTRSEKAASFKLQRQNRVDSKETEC
ADAM10 inh = inhibitors of human ADAM10 | recombinant ADAM10, EDANS/DABCYL FRET peptide cleavage, 3 h | AID 720582 | inhibition, % at 7 µM | actives 0.62% (n = 370,000) | O14672;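 active means inhibition above a per-campaign cutoff equal to the mean of compounds falling between control-based bounds plus 3 SD, cut at about 20% in these data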;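 further: 0% = DMSO wells while the 100% control is not disclosed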
CendR NRP1 mod = NRP-1/CendR interaction modulation; O14786; inhibition, % at 25 µM; FAM-RPARPAR peptide binding to NRP-1, fluorescence polarization; actives 0.85% (n = 360,000);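 active means inhibition or corrected inhibition above about 18%, plus a signal ratio from 0.5 to 1.5, limit read from the data, passing the limit was not always enough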
FAS-TE inh = FAS thioesterase (human) inhibition | inhibition, % at 15 µM | AID 602261 | recombinant FAS-TE, OMFH fluorogenic substrate, fluorescence endpoint | actives 0.67% (n = 360,000) | P49327;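 active means compounds whose normalised, plate-corrected inhibition of enzyme fluorescence in the single-dose primary screen is 50% or more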;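 further: 0% = DMSO with enzyme and 100% = substrate without enzyme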
ADAM10 ctr = ADAM10 inhibition, counter-screen for ADAM17 exosite hits | shares compounds with ADAM17 inh | AID 743256 | inhibition, % at 6.95 µM | actives 47% (n = 2,900) | recombinant ADAM10, EDANS/DABCYL FRET peptide cleavage, 3 h;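 active means mean inhibition over the triplicate runs exceeds the activity threshold set in the earlier primary screen, cut at about 20% in these data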;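 further: 0% = DMSO wells and 100% = marimastat wells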
ADAM17 confirm = human ADAM17 inhibition, confirmation; shares compounds with ADAM17 inh; recombinant ADAM17, EDANS/DABCYL QFRET peptide cleavage; inhibition, % at 6.95 µM; actives 65% (n = 2,900);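 active means mean inhibition across replicates above the hit cutoff set in the primary screen, cut at about 8.5% in these data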;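 further: 0% = DMSO wells and 100% = marimastat wells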
Active calls of the source: *; . = no result given. Sampled rows, rich in hits. Any-hit rate of the full collection: about 2.9%.

SMILES | Arrestin-AP2 inh | CaV13 FRET inh | ADAM17 inh | ADAM10 inh | CendR NRP1 mod | FAS-TE inh | ADAM10 ctr | ADAM17 confirm
CN(CC(=O)Nc1ccc(Cl)c(C(F)(F)F)c1)C(=O)c1ccc(OCC2CCCO2)cc1 (centres undefined) | -6.8 | -1.5 | 8.7* | 12.7 | 16.6 | 10.3 | 25.1* | 9.7*
COc1ccc(NC(=O)c2cccc(F)c2)cc1Cl | -6.1 | -4.5 | -1.0 | 1.3 | -6.8 | 2.1 | . | .
COc1ccc(C2Oc3ccccc3C3=C2C(c2cccs2)n2ncnc2N3)cc1 (centres undefined) | -0.8 | -3.9 | 9.6* | 9.6 | -2.6 | 39.5 | -6.6 | 9.3*
COc1ccccc1-c1cc(C(=O)Nc2sc3c(c2C#N)CCC(C)C3)c2ccccc2n1 (centres undefined) | 2.2 | -5.9 | 9.9* | -7.8 | 0.4 | 41.9 | -33.6 | 2.3
O=S(=O)(NCCC(c1ccc(F)cc1)c1ccco1)c1ccccc1 (centres undefined) | 6.2 | -5.4 | 12.7* | 15.3 | -11.5 | 34.4 | 18.3 | 11.0*
O=C(Nc1cccc(OC(F)(F)F)c1)C1Cc2c(-c3ccco3)ccnc2O1 (centres undefined) | . | -8.2 | 6.4 | 11.8 | -17.1 | 29.3 | . | .
OCCn1c(CSc2nnc(-c3ccco3)n2-c2ccccc2)nc2ccc(Cl)cc21 | 9.6 | -3.6 | 11.2* | -10.7 | -15.7 | -0.6 | -16.4 | -2.8
COc1cccc(OCC(O)CN2CCN(C(c3ccccc3)c3ccccc3)CC2)c1 (centres undefined) | 18.2 | -4.5 | -1.5 | 5.8 | -12.3 | 9.2 | . | .
O=C(Nc1cccc(OC(F)(F)F)c1)C1Cc2c(-c3ccc(Cl)cc3)ccnc2O1 (centres undefined) | . | -6.4 | 10.1* | 7.5 | -1.4 | 32.1 | 17.2 | 8.5
COc1ccc(CC(=O)Nc2ccc3c(c2)OC2(CCCC2)O3)c(OC)c1 | . | -6.5 | 10.6* | -3.2 | -5.3 | 16.2 | 9.5 | 7.7
CCCN(CC1CC1)C(=S)NC(=O)c1cc(Br)ccc1Cl | 30.9 | -6.1 | -2.5 | 4.3 | 5.1 | -2.1 | . | .
CCN(CC)S(=O)(=O)c1ccc(N=NC2=C(O)CC(C)(C)CC2=O)cc1 | -2.8 | -3.0 | 3.9 | 4.6 | 10.1 | -0.6 | . | .
Cc1ccc(C)c(N(CC(=O)Nc2ccccc2C(=O)NCc2ccco2)S(=O)(=O)c2ccccc2)c1 | 11.2 | -18.4 | 9.6* | 11.8 | 0.9 | 33.4 | 23.1* | 15.8*
CN(CCc1ccccc1)C(c1cc2ccccc2o1)c1nnnn1C(C)(C)C (centres undefined) | . | -5.4 | 1.4 | 0.0 | 7.5 | 24.5 | . | .
Cc1cc(C)cc(-n2c(SCC(=O)NCc3ccco3)nc3ccccc3c2=O)c1 | 8.9 | . | 10.4* | -1.2 | -9.9 | 1.9 | 8.9 | 8.7*
Cc1ccc(C(=O)OCC(=O)c2c[nH]c3ccccc23)cc1S(=O)(=O)N1CCOCC1 | 30.7 | . | 10.0* | -2.9 | -1.1 | 6.7 | -6.7 | 2.7
O=C(CCC(=O)c1ccc(F)cc1)NCC1(N2CCCCC2)CCCCC1 | 20.4 | -2.4 | -4.3 | -12.9 | -8.0 | -3.3 | . | .
COC(=O)C1=C(C)N(Cc2cccc(C(F)(F)F)c2)C(=NCc2ccc3c(c2)OCO3)NC1c1ccc(F)cc1 (centres undefined) | . | -3.9 | 9.9* | -6.8 | . | . | 19.4 | 11.8*
O=c1c(Cc2ccc(Cl)cc2Cl)c(O)ccn1Cc1ccc(Cl)cc1 | -14.4 | . | 10.8* | 19.1 | 4.2 | 20.5 | 25.8* | 16.2*
Cc1ccccc1NS(=O)(=O)c1cc(C(=O)NCCC2=CCCCC2)ccc1Cl | 4.2 | -4.7 | 3.4 | 7.9 | 2.7 | 17.9 | . | .
COc1ccc(C(=O)N2CCCC(c3cc(C(=O)NCc4ccc(F)cc4)no3)C2)cc1 (centres undefined) | . | -4.8 | 8.8* | 6.1 | -2.9 | -5.6 | -5.9 | -1.5
CCn1c(CNC(=O)COc2ccc(C(C)C)cc2)nnc1SCC(=O)Nc1cc(F)ccc1C | 5.8 | . | 11.7* | 12.5 | 4.3 | 12.3 | 0.8 | 3.9
CCCCNC(=O)C1(C)CCC(=O)N1C1CC1 (centres undefined) | . | -9.5 | -3.6 | -15.6 | 0.3 | -5.7 | . | .
CCCCc1c(-c2ccccc2F)ncn1CCc1ccccc1OC | . | -9.7 | 2.9 | 9.8 | -6.4 | 23.8 | . | .
CSc1ccc(-c2cccc([N+](=O)[O-])c2)nn1 | -3.9 | -6.1 | -6.4 | -4.7 | 3.7 | 5.4 | . | .
SMILES | Arrestin-AP2 inh | CaV13 FRET inh | ADAM17 inh | ADAM10 inh | CendR NRP1 mod | FAS-TE inh | ADAM10 ctr | ADAM17 confirm
Cc1ccc2c(c1)C(=O)N1c3cc(C)c(C)cc3NC(=O)C1C(=O)N2 (centres undefined) | . | -3.2 | -1.4 | -7.2 | -3.1 | -9.6 | . | .
Cc1ccccc1/C=N/Nc1nc2ccccc2[nH]1 | 8.0 | 11.2 | -4.2 | -7.2 | 13.1 | -3.1 | . | .
Cc1ccc2cc3cc(C(=O)NC4CCCCC4)oc3nc2c1 | -7.9 | -5.9 | -77.4 | -280.7 | 3.5 | 10.4 | . | .
O=C(NCc1ccccc1)C1=C[C@H](c2ccc(C(F)(F)F)cc2)C[C@H](OCc2ccc(CO)cc2)O1 | 0.4 | -5.6 | 14.5* | 17.1 | 13.9 | 28.4 | 19.0 | 7.0
COc1ccc(C(O)c2ncc(-c3cccc(C(F)(F)F)c3)[nH]2)cc1 (centres undefined) | . | -9.8 | 1.1 | -3.0 | 4.5 | 4.4 | . | .
Cc1ccc2cccc(OCC(=O)c3cc(C)n(Cc4ccco4)c3C)c2n1 | . | -2.3 | -2.3 | -2.7 | . | . | . | .
Cc1ccc(S(=O)(=O)CNC(=S)c2cccc(Cl)c2)cc1 | 3.7 | -5.2 | 11.3* | 19.4 | 1.6 | -1.8 | 48.5* | 26.1*
CC(=O)c1ccccc1OCC(O)CN1CCN(C(c2ccccc2)c2ccccc2)CC1 (centres undefined) | 7.9 | -1.3 | 11.2* | 11.2 | 11.6 | 22.0 | 5.7 | 3.1
COc1ccccc1NC(=O)Nc1nc(CC(=O)N2CCN(c3ccc(F)cc3)CC2)cs1 | -14.2 | -3.6 | 9.8* | 5.0 | -4.6 | 32.0 | 24.5* | 16.1*
